STAT3 inh-1 = STAT3 signaling inhibition; U3A cells, IL-6 STAT3-luciferase reporter, luminescence; host cell line lacks STAT1; inhibition, % at 5.5 µM; hit rate 0.89% among 190,000; AID 862;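 active means inhibition above the mean inhibition across all screened compounds plus 3 SD, cut at about 44% in these data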
STAT1 blocker = STAT1 signaling inhibition; NIH 3T3 STAT1-luciferase reporter, IFN-gamma, luminescence; hit rate 0.35% among 200,000; inhibition, % at 5.5 µM; AID 920;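 active means inhibition above a set limit, the mean inhibition across all tested compounds plus 3 SD, cut at about 34% in these data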
PPC-1+TRAIL kill = compounds killing PPC-1 cancer cells with TRAIL present (potentiator screen, no TRAIL-free arm); PPC-1 cells + TRAIL, ATPLite viability luminescence; cell killing (% activity), % at 4 µM or 5 µM; hit rate 0.41% among 220,000; AID 1443;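 active means cell killing above 50% in the first pass at 4 µM, then a duplicate retest at 5 µM averaging 50% or more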
STAT3 act = STAT3 signaling activation; activation (% of control), % at 5.6 µM; AID 871; hit rate 0.91% among 190,000; U3A cells, IL-6 STAT3-luciferase reporter, luminescence; 100% = signal with IL-6 EC80 alone;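 active means activation above the screen-wide mean of compound activation plus 3 SD, cut at about 130% in these data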
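Assay system – human STAT1-deficient U3A cells with stable STAT3-luciferase reporter · Also added – IL-6 (33 ng/mL) · Schedule – compound 1 h, then IL-6 6 h at 37 °C · Technique – reporter luminescence signal · Evaluation – % activation versus median of IL-6-stimulated wells · Benchmarks – IL-6-only wells as 100% reference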
TRAIL sens C8 = caspase-8 TRAIL sensitization | NB7+C8 cells + TRAIL, ATPlite viability luminescence | inhibition (viability loss, TRAIL sensitization), % at 10 µM | hit rate 1% among 360,000 | AID 624354;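 active means compounds causing at least 50% loss of cell viability in the single-dose screen, relative to plate controls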
STAT3 inh-2 = STAT3 inhibition, confirmation assay. shares compounds with STAT3 inh-1. U3A cells, IL-6 STAT3 luciferase reporter, luminescence; cell line lacks STAT1. inhibition, % at 5.7 µM. hit rate 45% among 1,200;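 active means inhibition above the hit cutoff computed for the primary STAT3 screen, cut at about 44% in these data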
NFkB inh STAT3ct = counter-screen for STAT3 inhibitors: NF-kappaB inhibition | shares compounds with STAT3 inh-1 | HEK293T NF-kB luciferase reporter, TNF-alpha induced | inhibition, % at 5.7 µM | hit rate 36% among 1,200 | AID 1308;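 active means inhibition above the mean of solvent-only control wells plus 3 SD, cutoff set per campaign, cut at about 13% in these data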
STAT1 inh 2 = STAT1 inhibition in STAT3 inhibitor counter-screen | shares compounds with STAT3 inh-1 | NIH 3T3 STAT1-luciferase reporter, IFN-gamma induced, luminescence | inhibition, % at 5.7 µM | hit rate 27% among 1,200;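 active means inhibition above the mean plus 3 SD of solvent-only control wells, limit set per screening run, cut at about 16% in these data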
PPC-1 tox = PPC-1 cell cytotoxicity; shares compounds with PPC-1+TRAIL kill; PPC-1 viability, ATPlite luminescence, overnight; cytotoxicity, % at 5 µM; hit rate 50% among 1,200;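 active means reconfirmed compounds whose average cytotoxicity reaches 50% or more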
Hits are given with their value; - = inactive; . = not tested or not shown. Sampled rows, rich in hits. Any-hit rate of the full collection: about 1.8%.

SMILES	STAT3 inh-1	STAT1 blocker	PPC-1+TRAIL kill	STAT3 act	TRAIL sens C8	STAT3 inh-2	NFkB inh STAT3ct	STAT1 inh 2	PPC-1 tox
CCc1nn2cc(-c3ccccc3)nc2s1	91.3	-	57.6	-	70.8	69.2	37.8	-	56.9
Cc1ccc(C#CC[N+]2(CC#Cc3ccc(C)cc3)CCCCC2)cc1	-	-	-	-	-	.	.	.	-
Cc1ccc(C2=NNC(=Nc3ccc(F)cc3)SC2)cc1	-	-	-	-	-	.	.	.	.
CCOc1ccc(N2C(=O)CC(SCCN)C2=O)cc1 (stereo not given)	-	-	-	-	-	.	.	.	-
CCCCCCCCC[n+]1cccc2c3ccccc3ccc21	89.6	-	-	-	62.1	89.2	56.7	32.7	-
COc1cc(/C=C/c2ccc(O)cc2)cc(OC)c1	.	.	-	.	-	.	.	.	.
Cc1nn2cc(-c3ccc(Cl)cc3)nc2s1	52	-	-	-	-	-	-	-	.
COc1ccc(C(=O)/C=C/Nc2cccc(O)c2)cc1	93.1	-	81.8	-	61.7	80.4	15.8	-	82.6
COCn1c(-c2ccc(OC)cc2)nc2ccccc21	-	-	-	-	-	.	.	.	-
Cc1csc(SCC(=O)c2c(N)n(CC(C)C)c(=O)n(C)c2=O)n1	49	-	-	-	-	49	-	20	.
c1csc(-c2nnc(-c3ccc(N4CCOCC4)cc3)o2)c1	59	-	-	-	51	-	-	-	-
Clc1ccc(-n2ncc3c(N4CCCCCC4)ncnc32)cc1	87.2	-	63.1	-	83.7	70.9	49.3	-	68.5
Cc1nc2ccc(-c3nc4cc(N)ccc4o3)cc2[nH]1	55	-	-	-	60	-	-	-	.
O=C(CCl)Nc1cccc(Oc2cnccn2)c1	.	.	.	.	-	.	.	.	.
CC(C)(C)c1ccc(-c2noc(CCC(=O)N3CCOCC3)n2)cc1	51.1	-	-	-	64.3	-	-	-	-
O=[N+]([O-])c1ccc(/C=N\NS(=O)(=O)c2ccc(F)cc2)o1	.	.	.	.	-	.	.	.	.
Cc1ccc(C(=O)Nc2ccc3nccnc3c2)cc1	52.5	-	73.6	-	76.0	-	-	-	74.0
Cc1ccc(CSc2nc3ncccc3[nH]2)cc1	48.4	-	-	-	66.9	-	-	-	-
O=C1C=C(c2cccc3c2sc2ccccc23)C[C@@H](c2ccc(F)cc2)C1	.	.	.	.	-	.	.	.	.
Cc1ccnc(NC(=O)COc2ccccc2[N+](=O)[O-])c1	47.6	-	-	-	52.1	-	-	-	52.5
O=C(Nc1ccc2c(c1)OCCO2)Nc1ccc2c(c1)OCO2	54	-	73	-	83	-	-	-	73
COc1ccc(OC)c(-n2c(=S)[nH]c3cc(C(=O)N(C)Cc4ccccc4)ccc3c2=O)c1	-	-	-	-	-	.	.	.	.
O=C(/C=C/Nc1ccccc1O)c1ccco1	.	.	-	.	-	.	.	.	.
CC(NS(=O)(=O)c1ccccc1)C1COc2ccccc2O1 (stereo not given)	-	-	-	-	-	.	.	.	.
COc1cc(SC)ccc1C(=O)Nc1ccc2c(c1)OCCO2	53.7	-	68.0	-	66.0	-	-	-	65.2
SMILES	STAT3 inh-1	STAT1 blocker	PPC-1+TRAIL kill	STAT3 act	TRAIL sens C8	STAT3 inh-2	NFkB inh STAT3ct	STAT1 inh 2	PPC-1 tox
Nc1cc(-c2ccc(Br)cc2)nn1Cc1ccccc1	67.0	-	-	-	-	58.5	-	-	.
CC(OC(=O)c1ccc(Br)o1)C(=O)Nc1ccc2c(c1)OCCO2 (stereo not given)	.	.	.	.	-	.	.	.	.
Cc1ccccc1NC(=O)c1cnc2ccccn2c1=O	72.3	-	58.9	-	68.0	-	-	-	60.9
Cc1nc2ccc(-c3nc4ccccc4[nH]3)cc2[nH]1	45.6	-	-	-	-	-	-	-	-
CCOc1ccc(OCc2ccc(C(=O)N3CCCC3)o2)cc1	-	-	-	-	-	.	.	.	.
CCOc1ccc(C(=O)Nc2cccc(C)n2)cc1	57.0	-	51.0	-	57.3	-	-	-	52.4
Oc1ccc(-c2nnc(-c3ccc(O)cc3)nn2)cc1	51.2	-	53.1	-	63.9	61.8	-	-	53.9
Cc1ccc(NC(=O)COc2ccccc2[N+](=O)[O-])nc1	50.7	-	-	-	60.4	-	-	-	.
COc1ccccc1CNc1nc(Nc2ccccc2-n2cccn2)c2sccc2n1	.	.	.	.	-	.	.	.	.
Cc1cc(C)c2c(CN3CCN(c4ccccc4F)CC3)cc(=O)oc2c1	.	.	.	.	-	.	.	.	.
COc1ccc(NC(=O)CSc2nnc(Cc3ccc(C)cc3)c(=O)n2N)cc1OC	.	.	.	.	-	.	.	.	.
COc1ccc(-c2nc(-c3cccc(C)c3)no2)cc1OC	-	-	-	-	-	.	.	.	.
Nc1nc(Nc2cccc(F)c2)nc2ccccc12	-	-	-	-	-	.	.	.	-
CCC(Oc1ccccc1F)C(=O)NCCCn1ccnc1 (stereo not given)	.	.	.	.	-	.	.	.	.
Cc1ccc(S(=O)(=O)CC2CSc3nc4ccccc4n32)cc1 (stereo not given)	87.9	-	-	-	-	84.0	34.3	31.9	.
Cc1cccn2c(=O)c3cc(C(=O)NCCC4=CCCCC4)n(C)c3nc12	.	.	.	.	-	.	.	.	.
O=C1c2ccccc2-c2nnc(-c3ccc(F)cc3)cc21	55.8	-	78.3	-	83.4	46.8	18.7	-	79.2
COc1ccc(-c2cc3nc(C)cc(N)n3n2)cc1	69	-	81	-	84	-	-	-	.
COc1ccc(C2=Nn3c(nnc3-c3ccccc3OC)SC2)cc1OC1CCOC1 (stereo not given)	.	.	.	.	-	.	.	.	.
CCn1c(Cl)c(C=O)s/c1=N\S(=O)(=O)c1ccccc1	.	.	-	.	-	.	.	.	-
CC(C)(C)C(=O)Nc1ccc(-c2cn3ccsc3n2)cc1	72.5	-	90.7	-	89.7	-	-	-	90.4
N/C(=N\OC(=O)CCCc1ccccc1)c1ccccc1Cl	.	.	.	.	-	.	.	.	.
COc1ccc(NC(=O)C(C)N2c3cccc4cccc(c34)S2(=O)=O)cc1OC (stereo not given)	46	-	-	-	-	-	-	22	.
O=C(Nc1ccc(N2CCCCC2)cc1)c1ccccc1	66.5	-	65.5	-	73.6	-	-	-	61.2
O=C(CCNC(=O)c1ccccc1)NCCCc1ccccc1	.	.	.	.	-	.	.	.	.
CCOC(=O)C1CCN(C(=O)COC(=O)c2oc3ccccc3c2C)CC1	.	.	.	.	-	.	.	.	.
COc1cc(SC)ccc1C(=O)Nc1nccs1	58.1	-	67.0	-	80.5	-	-	-	69.3

From PubChem BioAssay
